Results as given in PMC10240386 (Cell chemical biology, 2023).
Like-named read-outs stand apart in the source and are kept apart here.

Assays:
Pf20S β5 = Pf20S β5 (Plasmodium falciparum, UniProt A0A5K1K7U1+Q8IJT1); assay: biochemical; format: biochemical; conditions: for activity against Pf20S: Pf20S β5
human i-20S β5i = human i-20S β5i (Homo sapiens, UniProt P20618+P28062); assay: Proteasome IC50 determination, human i-20S β5i; format: biochemical
How it was run: (§1)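 Human i-20S (0.4 nM) assayed in 20 mM HEPES, 0.5 mM EDTA, 0.1 mg/mL BSA, pH 7.5, with 0.02% SDS and 15 µM Ac-ANW-AMC. Pf20S (1 nM) assayed in 50 mM Tris, 5 mM MgCl2, 1 mM DTT, pH 7.4, with 12 nM PA28α, 0.5 µM WLW-VS and 25 µM suc-LLVY-AMC. Test compound given as a 3-fold series, 100–0.0017 µM final. AMC read at 360/460 nm for 1–2 h; velocities fitted to a dose-response equation. Run in duplicate or triplicate.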

human c-20S β5c = human c-20S β5c (Homo sapiens, UniProt P20618+P28074); assay: Proteasome IC50 determination, human c-20S β5c; format: biochemical
How it was run: as §1, with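 “c-20S (0.2” for “i-20S (0.4”, “25” for “15”, “suc-LLVY-AMC.” for “Ac-ANW-AMC.”, “h; linear” for “h;”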

Pf Dd2^WT = assay: Parasite growth inhibition assay, erythrocytic stage; format: cell-based, Plasmodium falciparum; conditions: for EC50: read-out: EC50 Pf Dd2^WT; for inhibition of Pf growth: strain not stated in text (Figure 5A)
Dd2β6^A117D = assay: as above; format: cell-based, Plasmodium falciparum; conditions: for EC50: Plasmodium falciparum, 72 h, read-out: EC50 Dd2β6^A117D; for fold more resistant / reduced potency, Dd2β6^A117D versus parental Dd2: EC50 ratio
Dd2β5^A49S = assay: as above; format: cell-based, Plasmodium falciparum; conditions: for EC50: Plasmodium falciparum, 72 h, read-out: EC50 Dd2β5^A49S; for fold more resistant / reduced potency, Dd2β5^A49S versus parental Dd2: EC50 ratio
HepG2 cells = assay: HepG2 cell viability assay; format: cell-based; conditions: read-out: HepG2
[1] = tested on: Pf strains Cam3.I^rev and Cam3.I^R539T; assay: Extended RSA / parasite regrowth assay; format: cell-based, Plasmodium falciparum; conditions: 6 h pulse as in RSA, parasitemia on day 7, ART-sensitive and ART-resistant lines
How it was run: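 Cultures repeatedly sorbitol-synchronized, then Percoll-sorbitol enriched for late stages, allowed 3 h reinvasion and sorbitol-treated again to give 0–3 h rings. Rings plated at 0.5% parasitemia and exposed to test compound (700 or 800 nM) for 6 h, then washed. Transferred into 3 mL culture for seven days; parasitemia scored by microscopy on day 7.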

[2] = tested on: DHA-resistant clones DR1, DR2, DR4 derived from Dd2; assay: Standard 72-h in vitro assay on DHA-resistant clones; format: cell-based, Plasmodium falciparum; conditions: standard 72-h assay
i-20S/PA28α = assay: Degradation of the modified β-casein by i-20S; format: biochemical, human; conditions: β-casein pre-incubated with 100 μM compound, hemin and ascorbate; for degradation of β-casein by i-20S/PA28α, dialyzed set: then dialyzed; for degradation of β-casein by i-20S/PA28α, non-dialyzed control: not dialyzed
[3] = tested on: Pf Dd2 proteins and peptides; format: cell-based, Plasmodium falciparum; conditions: 700 nM for 6 h, Cy3-alkyne click, in-gel fluorescence
Dd2β6^A117DK13^R539T = assay: Parasite growth inhibition, dual resistant strain; format: cell-based, Plasmodium falciparum; conditions: EC50 fold change, three experiments (Figure 6B)
P. berghei ANKA lux = assay: In vivo efficacy in mice infected with P. berghei ANKA lux; parameters: species or system Swiss Webster mice; conditions: 20 mg/kg i.p. once daily day 3 to day 6, luminescence on day 7; positive control
[4] = tested on: Pf20S β5 in lysate of Dd2^WT; assay: Blocking of MV151 labeling in parasite lysate; format: binding, Plasmodium falciparum; conditions: 1 h preincubation of Dd2^WT lysate
How it was run: (§2)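 Dd2 wild-type or mutant parasite pellets lysed on ice for 1 h in 50 mM Tris-HCl, 5 mM MgCl2, 1 mM DTT, pH 7.4, then centrifuged; protein quantified by BCA. 5–10 µg of lysate protein preincubated with test compound for 1 h at 37°C. MV151 added at 2 µM final for a further 1 h at 37°C, protected from light. Run on 12% Bis-Tris SDS-PAGE and scanned at Cy3/TAMRA (λex 532, λem 560 nm).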

Pf20Sβ6^A117D = assay: Blocking of MV151 labeling in parasite lysate; format: binding, Plasmodium falciparum; conditions: 1 h preincubation of Dd2β6^A117D lysate
How it was run: as §2

Pf20Sβ5^A49S = assay: Blocking of MV151 labeling in parasite lysate; format: binding, Plasmodium falciparum; conditions: 1 h preincubation of Dd2β5^A49S lysate
How it was run: as §2

[5] = tested on: P. berghei G2025^R551T (K13^R551T); assay: Modified Peters' 4-day suppressive test for recrudescence, ART-resistant strain; format: in vivo, Swiss Webster mice; conditions: ART 50 mg/kg, ATZ4 100 mg/kg i.p. day 0 to day 2
[6] = Plasmodium falciparum, DD2, Erythrocyte, 72 h

| Compound | IC50 (Pf20S β5) | IC50 (human i-20S β5i) | IC50 (human c-20S β5c) | EC50 (Pf Dd2^WT; [6]) | EC50 (Dd2β6^A117D) | EC50 (Dd2β5^A49S) | parasite regrowth after pulse [1] | susceptibility of DHA-resistant clones compared with WT Dd2 [2] | activity against Pf20S (Pf20S β5) | labeling of parasite proteins and peptides [3] | also measured |
| --- | --- | --- | --- | --- | --- | --- | --- | --- | --- | --- | --- |
| C[C@H]1[C@@H](CC(N)=O)O[C@@H]2O[C@@]3(C)CC[C@H]4[C@H](C)CC[C@@H]1[C@@]24OO3 [ART1, 2-((3R,5aS,6R,8aS,9R,10R,12R,12aR)-3,6,9-trimethyldecahydro-12H-3,12-epoxy[1,2]dioxepino[4,3-i]isochromen-10-yl)acetamide] | 9200 nM | > 100000 nM | > 100000 nM | 43.7 ± 12.7 nM | 27.9 ± 11 nM | 30.2 ± 2.6 nM | re-established normal growth | modestly resistant | – | – | activity against human proteasomes (human i-20S β5i; hu i-20S): inactive; activity against human proteasomes (human c-20S β5c; hu c-20S): inactive; EC50 (HepG2 cells; Homo sapiens, HepG2, 72 h): > 100000 nM; degradation of β-casein by i-20S/PA28α, dialyzed set (i-20S/PA28α): unimpeded degradation of β-casein |
| C[C@H]1[C@@H](CC(=O)N[C@@H](CCCN=[N+]=[N-])C(=O)N[C@@H](CC(=O)NC(C)(C)C)C(=O)NCCNC(=O)c2cc(-c3ccccc3F)ccc2F)O[C@@H]2O[C@@]3(C)CC[C@H]4[C@H](C)CC[C@@H]1[C@@]24O3 [deoxy-ATZ-P1, (S)-2-((S)-5-azido-2-(2-((2R,3R,3aS,3a^1R,6R,6aS,9S,10aR)-3,6,9-trimethyldecahydro-10aH-3a^1,9-epoxyoxepino[4,3,2-ij]isochromen-2-yl)acetamido)pentanamido)-N^4-(tert-butyl)-N^1-(2-(2′,4-difluoro-[1,1′-biphenyl]-3-carboxamido)ethyl)succinamide] | – | – | – | – | – | – | – | – | highly potent inhibitors | minimal labeling of proteins and peptides | inhibition of Pf growth (Pf Dd2^WT): highly potent inhibitors |
| C[C@H]1[C@@H](CC(=O)NCCCC(=O)N[C@@H](CC(=O)NC(C)(C)C)C(=O)NCCNC(=O)c2cc(-c3ccccc3F)ccc2F)O[C@@H]2O[C@@]3(C)CC[C@H]4[C@H](C)CC[C@@H]1[C@@]24O3 [Deoxy-ATZ4, (S)-N4-(tert-butyl)-N1-(2-(2′,4-difluoro-[1,1′-biphenyl]-3-carboxamido)ethyl)-2-(4-(2-((2R,3R,3aS,3a1R,6R,6aS,9S,10aR)-3,6,9-trimethyldecahydro-10aH-3a1,9-epoxyoxepino [4,3,2-ij]isochromen-2-yl)acetamido)butanamido)succinamide] | – | – | – | – | – | – | – | equally susceptible | potency comparable with that of PI01 | – | EC50 (Pf Dd2^WT; 72 h growth inhibition in red blood cells, mean ± SD): 21.6 ± 1.4 nM; fold less potent against Dd2β6^A117D compared with Dd2 and Dd2K13^R539T (Dd2β6^A117D; EC50 fold change, three experiments (Figure 6B)): 5.6 fold; EC50 (HepG2 cells; 72 h cell viability, mean ± SD): 10800 nM; fold less potent against Dd2β6^A117DK13^R539T compared with Dd2 and Dd2K13^R539T (Dd2β6^A117DK13^R539T): 11.0 fold |
| CCN(CC)CCCC(C)Nc1ccnc2cc(Cl)ccc12 (stereo not shown) [chloroquine, reference compound] | – | – | – | – | – | – | – | – | – | – | parasite load (P. berghei ANKA lux): below the limit of detection |
| C[C@H]1[C@@H](O)O[C@@H]2O[C@@]3(C)CC[C@H]4[C@H](C)CC[C@@H]1[C@@]24OO3 [DHA, dihydroartemisinin, reference compound] | – | – | – | – | – | – | re-established normal growth | highly resistant | – | – | – |
| C[C@H]1[C@@H](CC(=O)NCC(=O)N[C@@H](CC(=O)NC(C)(C)C)C(=O)NCCNC(=O)c2cc(-c3ccccc3F)ccc2F)O[C@@H]2O[C@@]3(C)CC[C@H]4[C@H](C)CC[C@@H]1[C@@]24OO3 [ATZ2, (S)-N4-(tert-butyl)-N1-(2-(2′,4-difluoro-[1,1′-biphenyl]-3-carboxamido)ethyl)-2-(2-(2-((3R,5aS,6R,8aS,9R,10R,12R,12aR)-3,6,9-trimethyldecahydro-12H-3,12-epoxy[1,2]dioxepino[4,3-i]isochromen-10-yl)acetamido)acetamido)succinamide] | 2.9 ± 0.6 nM | 73 ± 19 nM | 210 ± 40 nM | 3 ± 0.6 nM | 4.4 ± 1.1 nM | 10.9 ± 2.6 nM | – | – | potency comparable with that of PI01 | – | times more potent than ART1 against Dd2 (Pf Dd2^WT; EC50 ratio): 10 times; fold improvement over PI01 against Dd2β6^A117D (Dd2β6^A117D): ≥ 5 fold; fold more resistant / reduced potency, Dd2β6^A117D versus parental Dd2 (Dd2β6^A117D): ≤ 2.9 fold; fold improvement over PI01 against Dd2β5^A49S (Dd2β5^A49S): > 100 fold; fold more resistant / reduced potency, Dd2β5^A49S versus parental Dd2 (Dd2β5^A49S): ≤ 3.6 fold; degradation of β-casein by i-20S/PA28α, non-dialyzed control (i-20S/PA28α): inhibited the degradation of β-casein |
| CC(C)(C)NC(=O)C[C@H](NC(=O)CCCNC(=O)OC(C)(C)C)C(=O)NCCNC(=O)c1cc(-c2ccccc2F)ccc1F [PI01, tert-butyl (S)-(4-((4-(tert-butylamino)-1-((2-(2′,4-difluoro-[1,1′-biphenyl]-3-carboxamido)ethyl)amino)-1,4-dioxobutan-2-yl)amino)-4-oxobutyl)carbamate] | 6 ± 0.8 nM | 200 ± 46 nM | 2000 nM | 7.4 ± 0.2 nM | 121 ± 20 nM | > 2770 nM | re-established normal growth | – | – | – | fold less active on hu i-20S than on Pf20S (human i-20S β5i; ratio of IC50 values): ~ 30 fold; fold less active on hu c-20S than on Pf20S (human c-20S β5c; ratio of IC50 values): ~300 fold; fold more resistant / reduced potency, Dd2β6^A117D versus parental Dd2 (Dd2β6^A117D): 16 fold; fold more resistant / reduced potency, Dd2β5^A49S versus parental Dd2 (Dd2β5^A49S): > 370 fold; EC50 (HepG2 cells; Homo sapiens, HepG2, 72 h): > 100000 nM; blocking of MV151 labeling of β5 [4]: dose dependently blocked labeling of β5; blocking of MV151 labeling of β5 (Pf20Sβ6^A117D): prevented PI01 and ATZ4 from inhibiting; blocking of MV151 labeling of β5 (Pf20Sβ5^A49S): prevented PI01 and ATZ4 from inhibiting; degradation of β-casein by i-20S/PA28α, non-dialyzed control (i-20S/PA28α): inhibited the degradation of β-casein; degradation of β-casein by i-20S/PA28α, dialyzed set (i-20S/PA28α): unimpeded degradation of β-casein |
| C[C@@H]1CC[C@H]2[C@@H](C)C(=O)O[C@@H]3O[C@@]4(C)CC[C@@H]1[C@]32OO4 [ART, artemisinin, reference compound] | – | – | – | – | – | – | – | – | – | minimal labeling of proteins and peptides | mice with positive blood smear on day 6 [5]: 20%; mice with positive blood smear on day 8 [5]: 40%; mice with positive blood smear on day 10 [5]: 100% |
| C[C@H]1[C@@H](CC(=O)N[C@@H](CCCN=[N+]=[N-])C(=O)N[C@@H](CC(=O)NC(C)(C)C)C(=O)NCCNC(=O)c2cc(-c3ccccc3F)ccc2F)O[C@@H]2O[C@@]3(C)CC[C@H]4[C@H](C)CC[C@@H]1[C@@]24OO3 [ATZ-P1, (S)-2-((S)-5-azido-2-(2-((3R,5aS,6R,8aS,9R,10R,12R,12aR)-3,6,9-trimethyldecahydro-12H-3,12-epoxy[1,2]dioxepino[4,3-i]isochromen-10-yl)acetamido)pentanamido)-N^4-(tert-butyl)-N^1-(2-(2′,4-difluoro-[1,1′-biphenyl]-3-carboxamido)ethyl)succinimide] | – | – | – | – | – | – | – | – | highly potent inhibitors | substantial labeling of proteins and peptides | inhibition of Pf growth (Pf Dd2^WT): highly potent inhibitors |
